Screening data from PubChem.
GASC-1 inh – inhibitors of human GASC-1 (JMJD2C) demethylase | Q9H3R0 | hit rate 0.069% among 330,000 | AID 2099 | GST-JMJD2C(1-420) H3K9me3 demethylation, DELFIA europium | inhibition, % at 2.35 µM;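 active = more than half of a compound's replicate wells show inhibition beyond 50%, single wells judged on their own value; inconclusive = some, but no more than half, of replicates pass 50% inhibition; inactive = no replicate passes 50% inhibition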;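 also: signal counts dimethyl H3K9 product captured on neutravidin plate; 0% = median of DMSO wells and 100% = 0.3 times that DMSO median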
Target sequence (Q9H3R0 1-420 limits assumed): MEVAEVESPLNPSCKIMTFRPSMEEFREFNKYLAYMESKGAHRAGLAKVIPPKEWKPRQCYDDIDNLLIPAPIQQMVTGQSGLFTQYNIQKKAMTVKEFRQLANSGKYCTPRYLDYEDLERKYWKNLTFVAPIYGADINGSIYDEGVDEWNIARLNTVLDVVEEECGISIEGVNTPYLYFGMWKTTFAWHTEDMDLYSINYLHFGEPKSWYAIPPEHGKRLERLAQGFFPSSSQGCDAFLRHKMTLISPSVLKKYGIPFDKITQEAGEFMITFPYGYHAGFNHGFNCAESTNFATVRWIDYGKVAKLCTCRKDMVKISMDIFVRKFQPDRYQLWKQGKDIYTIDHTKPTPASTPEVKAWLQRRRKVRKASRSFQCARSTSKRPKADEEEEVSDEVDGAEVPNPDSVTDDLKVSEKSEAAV
Lipid droplet – hepatic lipid droplet formation modulation. AML12 mouse hepatocytes, oleate lipid droplets, BODIPY imaging. inhibition, % at 6.5 µM. hit rate 0.4% among 240,000;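 active = lipid droplet intensity inhibited by at least 50%, with more than 500 cells counted; inconclusive = wells with under 300 cells, treated as cytotoxic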
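Assay system: AML12 mouse liver cells | Compound: 6.5 µM single-point dosing | Schedule: Overnight exposure | Technique: Fluorescence imaging, 20x objective, two fields per well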
GC-B act – GC-B (human) receptor activation; HEK293-GC-B cells, CNP EC30, cGMP TR-FRET; 0% at EC30 CNP, 100% saturating CNP; hit rate 0.11% among 370,000; AID 1920062; activation, % at 10 µM;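 active = activation at 10 µM reaching about 35% in either raw or pattern-adjusted values, limit read from the data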
aDG glyco act – alpha-DG glycosylation activation | Pro5-aDG cells, alpha-DG glycosylation AlphaScreen (IIH6); 0% Pro5, 100% B10-LARGE cell signal | AID 624168 | hit rate 0.22% among 360,000 | activation, % at 10 µM;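 active = activation of at least 8% versus controls, or a plate z-score of at least 8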;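 also: Pro5 are CHO cells carrying HIG-tagged alpha-DG that lacks glycosylation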
NPR1 activator – GC-A (human) enzyme activation; P16066; HEK293 GC-A cells, cGMP TR-FRET, EC30 ANP; 0% at EC30 ANP, 100% saturating ANP; activation, % at 10 µM; hit rate 0.14% among 370,000; in the data active = activation above about 40%
GRIN3A LBD mod – modulates the human NR3A ligand-binding domain. NR3A LBD differential scanning fluorimetry, Tm shift; 0% = protein alone, 100% = glycine-bound protein. Tm shift relative to glycine control, % at 25 µM. hit rate 2.5% among 340,000. AID 1259313;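 active = melting temperature shift of at least 10% of the positive control shift, at one fixed dose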
Active calls of the source: *. Rows were chosen to be rich in hits. Some 3% of all compounds tested hit in one or more screens of this group.

For CC(=O)c1ccc(N2CCC(c3cc(-c4ccc(Cl)cc4)n[nH]3)CC2)c([N+](=O)[O-])c1 the results were GASC-1 inh -6, aDG glyco act 3 and GRIN3A LBD mod 14*.
For CCOC(=O)C1CCN(C(=O)C(C)(C)NC(=O)Nc2ccc3c(c2)CCC3)CC1 the results were GC-B act -6 and NPR1 activator 2.
Screening COc1cc(C2C(C#N)=C(N)Oc3cc(O)ccc32)cc2c1OCO2 (stereo unspecified) returned GASC-1 inh 2, GC-B act 0, aDG glyco act 2, NPR1 activator 53* and GRIN3A LBD mod -15.
For CN(N=O)c1ccc(CC2CCc3ccccc32)cc1 (stereo unspecified) the results were GC-B act -2, aDG glyco act 0, NPR1 activator 0 and GRIN3A LBD mod 15*.
Cc1cc2c(nn1)CCc1c-2no[n+]1[O-] was read as GASC-1 inh 0, Lipid droplet -9, GC-B act 3, aDG glyco act 0, NPR1 activator -1 and GRIN3A LBD mod 1.
Cc1ccc(N2C(=O)c3cccc([N+](=O)[O-])c3C2=O)cc1C was read as GASC-1 inh 2, Lipid droplet 2, GC-B act 34, aDG glyco act 0, NPR1 activator 72* and GRIN3A LBD mod 0.
`CCN1C(=O)c2cccc3c(NC(=O)c4ccc(S(=O)(=O)N(C)C)cc4)ccc1c23` gave GASC-1 inh 3, Lipid droplet -10, GC-B act 42*, aDG glyco act -1, NPR1 activator 29 and GRIN3A LBD mod 0.
Screening COC(=O)[C@]12C[C@H](CC(=O)NCc3ccc(OC)c(OC)c3)C(=O)N(CCc3ccc(OC)c(OC)c3)C1=C[C@H](COCc1ccccc1)O[C@@H]2C returned GC-B act 5 and NPR1 activator 3.
CCOc1ccc(NC(=O)Nc2ccc(NC(C)=O)cc2)cc1 was read as GASC-1 inh -13, Lipid droplet 3, GC-B act -4, aDG glyco act 0, NPR1 activator 0 and GRIN3A LBD mod 22*.
CCOC(=O)[C@]12CCCC=C1N(CCc1ccc(OC)c(OC)c1)C(=O)[C@H](CC(=O)N1CCCCC1)C2 was read as GC-B act 9, aDG glyco act 0 and NPR1 activator 1.
`CC(OC(=O)c1ccc(NC(=O)CC#N)cc1)C(=O)Nc1nc(-c2ccccc2)cs1` (stereo unspecified) gave GASC-1 inh -17, GC-B act -10, aDG glyco act 0, NPR1 activator 3 and GRIN3A LBD mod 21*.
C#Cc1cccc(OC[C@@H](O)CN2CCC(C(O)(c3ccccc3)c3ccccc3)CC2)c1 was read as GC-B act -12 and NPR1 activator -17.
`O=C(NN=Cc1ccc(-c2ccccc2)cc1)c1cc(-c2ccc(Cl)cc2)n[nH]1` gave GC-B act 0 and NPR1 activator 2.
Cc1ccc(-c2nc(=S)c3c(n2CCN2CCOCC2)CC(C)(C)OC3)cc1 was read as GASC-1 inh 7, Lipid droplet -5, GC-B act 5, aDG glyco act 0, NPR1 activator -2 and GRIN3A LBD mod 4.
Screening CCOC(=O)c1sc(=S)n(C)c1NC(=O)c1ccc(F)cc1 returned GASC-1 inh 14, Lipid droplet -9, GC-B act 4, aDG glyco act 0, NPR1 activator 5 and GRIN3A LBD mod 0.
For Cc1ccc(NC(=O)Nc2ccnc(-c3cccnc3)n2)cc1 the results were Lipid droplet -14, GC-B act 15, aDG glyco act 0, NPR1 activator 11 and GRIN3A LBD mod 34*.
Screening CNC(=O)c1cc2c(s1)-c1ccccc1CC2 returned GASC-1 inh -16, Lipid droplet 14, GC-B act 1, aDG glyco act 0, NPR1 activator -7 and GRIN3A LBD mod 0.
For CCOC(=O)[C@@]12CCC3=C1N(CCC3)C(=O)[C@H](CC(=O)NCCCOC)C2 the results were GC-B act 2 and NPR1 activator 3.
COc1cc(NC(=O)COC(=O)[C@@H]2CCCN2S(=O)(=O)c2ccc(Cl)cc2)cc(OC)c1OC was read as GASC-1 inh -1, GC-B act -2, aDG glyco act 0, NPR1 activator 4 and GRIN3A LBD mod 11*.
Oc1ccc(-c2[nH]ncc2-c2ccc(Cl)cc2)c(O)c1 was read as GASC-1 inh -11, GC-B act -3, aDG glyco act 1, NPR1 activator 49* and GRIN3A LBD mod 12*.
`CCCCC[C@H](C)N1C[C@@H](COCc2ccccc2)Oc2cc(N3CCC[C@H]3C(N)=O)ccc2S1(=O)=O` gave GC-B act 5, aDG glyco act 1 and NPR1 activator -6.
Cc1cccc2cc3c(N)c(C(=O)Nc4ccc(N5CCOCC5)cc4)sc3nc12 was read as GASC-1 inh -2, GC-B act -2, aDG glyco act 0, NPR1 activator 1 and GRIN3A LBD mod 14*.
COc1ccccc1/C=C/C(=O)Nc1cccc(C(C)=O)c1 was read as GASC-1 inh -16, Lipid droplet 22, GC-B act 1, aDG glyco act 0, NPR1 activator -2 and GRIN3A LBD mod 21*.
For Cc1cccc(-n2c(CNC(=O)c3ccc(S(=O)(=O)N4CCCC4)cc3)n[nH]c2=S)c1 the results were GASC-1 inh -21, Lipid droplet 1, GC-B act 3, aDG glyco act 0, NPR1 activator 0 and GRIN3A LBD mod 1.
O=C(Nc1ccc(Cl)cc1)Nc1ccc(Cl)c(Cl)c1 was read as GASC-1 inh 1, GC-B act 13, NPR1 activator 18 and GRIN3A LBD mod 16*.
For COC(=O)c1ccc2nc(Nc3nc4ccc(F)cc4s3)sc2c1 the results were GASC-1 inh 0, Lipid droplet 26, GC-B act 3, aDG glyco act 0, NPR1 activator 7 and GRIN3A LBD mod 12*.
